Data taken from ChEMBL document CHEMBL3407378, “Design, synthesis and biological evaluation of novel 7-alkylamino substituted benzo[a]phenazin derivatives as dual topoisomerase I/II inhibitors” (Eur J Med Chem, 2015).
Active and inactive are the calls of the source. The calls are words filed in the database; no cut-off is given here.

Assays:
[1] = Cytotoxicity against human HL60 cells after 48 hrs by MTT assay; assay type: functional, cell-based; conditions: HL-60, 48 h
In short: (§1)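 Cells seeded 1 × 10^4 per well and incubated overnight, then given compound at 0–50 µM for 48 h. MTT added (20 µL of 5 mg/mL stock) for 4 h at 37 °C; formazan dissolved in DMSO, absorbance read at 570 nm. Triplicates; IC50 from mean OD versus concentration curves.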

K562 = assay: Cytotoxicity against human K562 cells after 48 hrs by MTT assay; assay type: functional, cell-based; conditions: K562, 48 h; in short: as §1
HeLa = assay: Cytotoxicity against human HeLa cells after 48 hrs by MTT assay; assay type: functional, cell-based; in short: as §1
A549 = assay: Cytotoxicity against human A549 cells after 48 hrs by MTT assay; assay type: functional, cell-based; conditions: A549, 48 h; in short: as §1
[2] = biological target: T1, DNA topoisomerase (Bos taurus) (UniProt A0JN73); assay: Induction of calf thymus Topo 1-pBR322 DNA cleavage complex formation assessed as nicked DNA formation after 30 mins by agarose gel electrophoresis
T1 sequence (whole entry): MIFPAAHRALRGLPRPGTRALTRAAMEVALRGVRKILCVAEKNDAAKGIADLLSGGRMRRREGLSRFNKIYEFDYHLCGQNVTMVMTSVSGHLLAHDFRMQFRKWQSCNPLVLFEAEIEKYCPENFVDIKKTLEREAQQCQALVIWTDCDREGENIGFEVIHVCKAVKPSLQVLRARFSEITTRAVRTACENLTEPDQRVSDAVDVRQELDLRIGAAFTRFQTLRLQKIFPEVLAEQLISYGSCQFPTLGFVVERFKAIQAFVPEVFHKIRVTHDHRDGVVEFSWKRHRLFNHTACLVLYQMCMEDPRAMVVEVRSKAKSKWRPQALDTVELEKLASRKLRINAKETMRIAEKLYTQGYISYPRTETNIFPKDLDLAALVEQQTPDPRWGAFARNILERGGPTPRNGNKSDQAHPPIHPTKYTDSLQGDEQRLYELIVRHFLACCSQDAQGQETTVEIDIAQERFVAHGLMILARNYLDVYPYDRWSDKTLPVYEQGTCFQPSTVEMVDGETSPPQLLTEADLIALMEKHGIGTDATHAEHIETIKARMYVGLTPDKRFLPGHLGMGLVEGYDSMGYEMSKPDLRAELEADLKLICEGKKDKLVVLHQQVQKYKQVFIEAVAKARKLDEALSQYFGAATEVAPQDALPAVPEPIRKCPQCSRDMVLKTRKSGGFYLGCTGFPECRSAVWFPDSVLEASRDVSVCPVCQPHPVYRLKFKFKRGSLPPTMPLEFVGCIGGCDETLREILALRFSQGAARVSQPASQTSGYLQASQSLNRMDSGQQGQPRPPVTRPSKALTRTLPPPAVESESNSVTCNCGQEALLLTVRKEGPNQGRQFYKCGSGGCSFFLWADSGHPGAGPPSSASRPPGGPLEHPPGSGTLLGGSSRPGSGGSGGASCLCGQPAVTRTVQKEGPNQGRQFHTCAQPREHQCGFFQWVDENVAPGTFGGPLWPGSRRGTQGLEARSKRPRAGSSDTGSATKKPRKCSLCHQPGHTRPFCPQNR
In short: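 Calf thymus Topo I (10 units) with 0.1 µg supercoiled pBR322 and 0.5–50 µM compound in Topo I buffer (pH 7.5) for […]. Complexes trapped with SDS then NaEDTA, followed by proteinase K for 30 min at 45 °C. Samples run on 1% agarose gel containing 0.5 µg/mL ethidium bromide. Nicked DNA quantified by optical density.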

[3] = biological target: T2, DNA topoisomerase 1 (Homo sapiens) (UniProt P11387); assay: Induction of Topo 1-DNA cleavage complex formation in human HL60 cells after 1 hr by ICE assay; assay type: cell-based; conditions: HL-60
T2 sequence (whole entry): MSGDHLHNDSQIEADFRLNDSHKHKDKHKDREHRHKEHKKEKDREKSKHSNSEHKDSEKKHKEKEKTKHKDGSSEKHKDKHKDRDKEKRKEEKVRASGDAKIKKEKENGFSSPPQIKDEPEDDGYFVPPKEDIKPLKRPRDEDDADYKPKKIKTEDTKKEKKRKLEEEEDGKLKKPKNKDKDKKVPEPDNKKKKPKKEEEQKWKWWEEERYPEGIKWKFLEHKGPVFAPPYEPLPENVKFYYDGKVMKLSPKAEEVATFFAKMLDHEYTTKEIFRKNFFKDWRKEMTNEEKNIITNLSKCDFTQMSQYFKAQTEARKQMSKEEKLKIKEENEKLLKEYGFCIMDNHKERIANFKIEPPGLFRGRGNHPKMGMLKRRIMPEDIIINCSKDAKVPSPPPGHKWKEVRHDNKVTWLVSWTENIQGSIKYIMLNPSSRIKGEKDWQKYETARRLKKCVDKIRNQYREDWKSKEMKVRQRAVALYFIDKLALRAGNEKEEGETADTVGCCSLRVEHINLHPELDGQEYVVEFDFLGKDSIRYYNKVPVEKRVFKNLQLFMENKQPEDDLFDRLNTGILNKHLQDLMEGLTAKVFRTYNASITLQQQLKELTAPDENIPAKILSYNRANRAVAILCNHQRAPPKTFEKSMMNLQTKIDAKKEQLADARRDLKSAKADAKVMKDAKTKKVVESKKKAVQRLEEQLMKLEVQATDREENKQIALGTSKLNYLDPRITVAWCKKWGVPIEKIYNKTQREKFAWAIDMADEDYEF
In short: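 Mid-log phase HL-60 cells exposed to 2, 5 or 10 µM compound (DMSO vehicle 1.0% v/v) for 1 h, then lysed in DNAzol. DNA was ethanol-precipitated, redissolved and quantified. 2 µg DNA in 25 mM NaH2PO4 pH 6.5 was blotted onto nitrocellulose. Covalent Topo I was probed with rabbit anti-human Topo I (1:1000) and HRP secondary (1:3000), read by chemiluminescence.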

[4] = biological target: T2, DNA topoisomerase 1 (Homo sapiens); assay: Inhibition of Topo 1 (unknown origin)-mediated relaxation of supercoiled pBR322 plasmid at 25 uM after 30 mins by agarose gel electrophoresis
In short: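 Topo I with supercoiled pBR322 and compound, 30 min at 37 °C. Stopped with SDS/bromophenol blue/glycerol dye; run on 1% agarose gel in TAE for 1 h and stained with Gel Red.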

[5] = biological target: DNA topoisomerase 2-alpha (Homo sapiens) (UniProt P11388); assay: Inhibition of human Topo 2-mediated relaxation of supercoiled pBR322 plasmid at 25 to 50 uM after 30 mins by agarose gel electrophoresis
Sequence of DNA topoisomerase 2-alpha (Homo sapiens) (P11388 whole entry, the tested form may be a part): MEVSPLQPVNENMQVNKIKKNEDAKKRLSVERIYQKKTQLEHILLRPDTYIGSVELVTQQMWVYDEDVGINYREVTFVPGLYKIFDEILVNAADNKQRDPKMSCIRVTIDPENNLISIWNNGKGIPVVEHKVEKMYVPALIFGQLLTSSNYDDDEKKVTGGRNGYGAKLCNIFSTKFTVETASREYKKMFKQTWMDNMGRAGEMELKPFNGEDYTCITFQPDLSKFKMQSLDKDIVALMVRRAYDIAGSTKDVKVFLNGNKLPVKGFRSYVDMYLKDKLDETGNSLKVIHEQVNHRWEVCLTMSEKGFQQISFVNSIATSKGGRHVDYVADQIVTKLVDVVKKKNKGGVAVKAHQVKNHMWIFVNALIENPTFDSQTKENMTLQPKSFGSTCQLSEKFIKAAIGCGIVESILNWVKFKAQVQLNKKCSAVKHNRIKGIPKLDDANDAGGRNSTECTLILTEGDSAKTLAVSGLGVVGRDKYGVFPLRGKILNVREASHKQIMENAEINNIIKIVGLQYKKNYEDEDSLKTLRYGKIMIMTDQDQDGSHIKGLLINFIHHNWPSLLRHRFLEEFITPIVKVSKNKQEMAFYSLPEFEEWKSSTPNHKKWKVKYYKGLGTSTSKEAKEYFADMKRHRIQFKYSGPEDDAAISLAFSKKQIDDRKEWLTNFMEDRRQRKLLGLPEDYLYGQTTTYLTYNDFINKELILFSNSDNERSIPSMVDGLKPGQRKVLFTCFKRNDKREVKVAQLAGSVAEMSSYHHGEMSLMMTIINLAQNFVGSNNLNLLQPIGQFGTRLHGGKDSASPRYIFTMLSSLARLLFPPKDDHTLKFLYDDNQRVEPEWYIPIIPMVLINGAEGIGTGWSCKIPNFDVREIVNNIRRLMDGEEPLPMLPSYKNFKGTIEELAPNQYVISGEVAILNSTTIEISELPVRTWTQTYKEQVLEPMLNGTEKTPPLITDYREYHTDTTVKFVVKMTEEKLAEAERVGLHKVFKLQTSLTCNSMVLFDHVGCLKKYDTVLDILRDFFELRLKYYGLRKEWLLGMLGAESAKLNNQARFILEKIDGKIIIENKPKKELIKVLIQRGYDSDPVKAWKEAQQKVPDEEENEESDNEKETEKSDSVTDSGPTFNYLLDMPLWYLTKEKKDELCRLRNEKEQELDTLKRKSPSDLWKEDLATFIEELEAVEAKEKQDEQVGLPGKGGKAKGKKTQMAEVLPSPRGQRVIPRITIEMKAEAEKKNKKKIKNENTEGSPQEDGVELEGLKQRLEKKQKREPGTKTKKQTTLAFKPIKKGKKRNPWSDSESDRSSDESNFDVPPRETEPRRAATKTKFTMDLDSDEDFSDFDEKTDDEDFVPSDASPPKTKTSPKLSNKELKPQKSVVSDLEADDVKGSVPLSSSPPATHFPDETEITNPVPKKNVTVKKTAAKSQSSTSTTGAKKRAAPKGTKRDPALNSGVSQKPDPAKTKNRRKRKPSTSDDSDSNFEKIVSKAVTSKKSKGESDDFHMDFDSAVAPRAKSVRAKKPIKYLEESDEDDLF

[6] = biological target: T1, DNA topoisomerase (Bos taurus); assay: Induction of calf thymus Topo 1-pBR322 DNA cleavage complex formation assessed as nicked DNA formation at 0.5 to 10 uM after 30 mins by optical density analysis
In short: (§2)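 Calf thymus Topo I (10 units) with 0.1 µg supercoiled pBR322 and compound (0.5–50 µM) in Topo I buffer pH 7.5, 6 min at 37 °C. Complexes trapped with SDS then NaEDTA, proteinase K 30 min at 45 °C, heated 70 °C for 2 min, 1% agarose gel with ethidium bromide. Nicked DNA quantified by optical density.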

[7] = biological target: T1, DNA topoisomerase (Bos taurus); assay: Induction of calf thymus Topo 1-pBR322 DNA cleavage complex formation assessed as nicked DNA formation at 10 uM after 30 mins by optical density analysis relative to control; in short: as §2
[8] = biological target: T1, DNA topoisomerase (Bos taurus); assay: Induction of calf thymus Topo 1-pBR322 DNA cleavage complex formation assessed as nicked DNA formation at 25 to 50 uM after 30 mins by optical density analysis relative to control; in short: as §2
[9] = biological target: DNA topoisomerase 2-alpha (Homo sapiens) (UniProt P11388); assay: Induction of human Topo 2-pBR322 DNA cleavage complex formation assessed as linear DNA formation at 10 to 50 uM by agarose gel electrophoresis
Nucleic Acid [10] = assay: Binding affinity to Escherichia coli pBR322 DNA assessed as DNA intercalation activity compound preincubated at 5 to 100 uM for 10 mins before enzyme addition by DNA unwinding assay in presence of topoisomerase 1; assay type: nucleic-acid assay
Calf thymus DNA = assay: Binding affinity to calf thymus DNA at 15 uM after 5 mins by UV-vis spectrometry; assay type: nucleic-acid assay; conditions: Bos taurus
In short: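 Compound at 15 µM in DPBS pH 7.4 with 1% DMSO, titrated with CT-DNA (0–24 µM, quantified at 260 nm, ε 13,200 M(bp)-1 cm-1). Equilibrated 5 min at room temperature; absorption spectra recorded 400–600 nm; Kapp derived from titration.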

Nucleic Acid [11] = assay: Binding affinity to Escherichia coli pBR322 DNA assessed as DNA intercalation activity compound preincubated for 10 mins before enzyme addition by DNA unwinding assay in presence of topoisomerase 1; assay type: nucleic-acid assay
[12] = biological target: DNA topoisomerase 2-alpha (Homo sapiens) (UniProt P11388); assay: Inhibition of human Topo 2-mediated relaxation of supercoiled pBR322 plasmid at 25 uM after 30 mins by agarose gel electrophoresis
[13] = biological target: DNA topoisomerase 2-alpha (Homo sapiens) (UniProt P11388); assay: Inhibition of human Topo 2 ATPase domain expressed in yeast BCY123 strain at 25 uM after 1 hr by nonisotopic malachite green assay
In short: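 Human Topo II ATPase domain overexpressed in yeast BCY123 and purified. Assay buffer: 100 mM Tris-HCl pH 7.4, 20 mM KCl, 6 mM MgCl2. Reaction of 25 µL with compound, started with 1 mM ATP, 1 h at 37 °C. Phosphate detected with malachite green at OD620. No-enzyme background set as 100% inhibition and enzyme-only as 0%.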

[14] = biological target: DNA topoisomerase 2-alpha (Homo sapiens) (UniProt P11388); assay: Competitive inhibition of human Topo 2 ATPase domain expressed in yeast BCY123 strain after 1 hr by Lineweaver-Burk plot method
In short: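 Human Topo II ATPase domain expressed in yeast BCY123 and purified. Assay buffer: 100 mM Tris-HCl pH 7.4, 20 mM KCl, 6 mM MgCl2. ATP at 250, 500, 800, 1,000 and 2000 µM at each fixed compound level (0, 5, 25, 50, 100 µM), 1 h at 37 °C. Phosphate read by malachite green at 620 nm.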

Structure (SMILES) | IC50 [1] | IC50 (K562) | IC50 (HeLa) | IC50 (A549) | Activity [2] | Activity [3] | Topo I relaxation inhibition (active/not active) [4] | Topo 2 inhibition (active/not active) [5] | Activity [6] | fold change (FC) [7] | Activity [8] | Activity [9] | Activity (Nucleic Acid [10]) | Kapp (Calf thymus DNA) | Activity (Nucleic Acid [11]) | Topo 2 inhibition (active/not active) [12] | inhibition [13] | inhibition [14]
CC[C@@]1(O)C(=O)OCc2c1cc1n(c2=O)Cc2cc3ccccc3nc2-1 [CAMPTOTHECIN] | 70 nM | 5.37 µM | 11.6 µM | 26.4 µM | Dose-dependent effect | Dose-dependent effect |  |  |  |  |  |  |  |  |  |  |  | 
CN(C)CCCCn1c2cc(=O)c3ccccc3c-2nc2ccccc21 | 380 nM | 4.73 µM | 21.4 µM | 16.3 µM |  | Dose-dependent effect | Active | Active | Dose-dependent effect | 2.5 | Active | inactive | Active | 4.83 ×10⁵ /M |  |  |  | 
CC[n+]1c(-c2ccccc2)c2cc(N)ccc2c2ccc(N)cc21 |  |  |  |  |  |  |  |  |  |  |  |  |  |  | Dose-dependent effect |  |  | 
COc1ccc2c3nc4ccc(OC)cc4n(CCCN(C)C)c-3cc(=O)c2c1 | 90 nM | 8.73 µM | 18.2 µM | 26.4 µM |  |  |  |  |  |  |  |  |  |  |  | Active | 78% | Dose-dependent effect
